Test results reported in ChEMBL document CHEMBL4808163, “Benzothiazolyl and Benzoxazolyl Hydrazones Function as Zinc Metallochaperones to Reactivate Mutant p53” (J Med Chem, 2021).
The source made the active and inactive calls. The calls are words filed in the database; no cut-off is given here.

How the values were obtained:
[1] = target: 5-hydroxytryptamine receptor 2A (Homo sapiens, UniProt P28223); test: Displacement of [125I]+/-DOI from human recombinant 5-HT2A receptor at 10 uM after 60 mins by scintillation counting analysis relative to control; conditions: recombinant human 5-HT2A receptor, probe [125I]+/-DOI
[2] = target: Mu-type opioid receptor (Homo sapiens, UniProt P35372); test: Displacement of [3H]DAMGO from human recombinant mu receptor at 10 uM after 120 mins by scintillation counting analysis relative to control; conditions: probe [3H]DAMGO
[3] = target: hERG (KCNH2) (Homo sapiens, UniProt Q12809); test: Displacement of [3H]-dofetilide from human recombinant ERG at 10 uM relative to control; conditions: probe [3H]-dofetilide
[4] = Induction of Zinc-dependent p53 R175H mutant refolding by assessing wild type conformation
In short: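 Cells grown on coverslips and treated, fixed in 4% paraformaldehyde 10 min, permeabilized in 0.5% Triton X-100 5 min. Stained overnight with conformation-specific antibodies PAB1620 (1:50, wild-type fold) and PAB240 (1:400, misfolded/unfolded), then goat anti-mouse IgG secondary for 40 min.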

[5] = target: Sodium-dependent noradrenaline transporter (Homo sapiens, UniProt P23975); test: Displacement of [3H]nisoxetine from recombinant human norepinephrine transporter at 10 uM incubated for 120 mins by radiometric scintillation analysis relative to control; format: ADME; conditions: probe [3H]nisoxetine
[6] = test system: Sodium channel site 2; test: Displacement of [3H]batrachotoxinin from rat Sodium channel site 2 at 10 uM incubated for 60 mins by radiometric scintillation analysis relative to control; conditions: rat sodium channel site 2, probe [3H]batrachotoxinin
[7] = Binding affinity to Zn(II)+ incubated for 60 mins using FluoZin-3 by fuorescence assay
[8] = test system: NCI-H1299; test: Induction of ROS production in human H1299 cells at 0.75 uM incubated for 24 hrs by CellRox green based fluorescence flow cytometry relative to ZMC1; format: functional
[9] = test system: NCI-H1299; test: Cytotoxicity against p53-null human H1299 cells; format: functional, cell-based
In short: (§1)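 5000 cells/well seeded; serial compound dilutions added next day at about 50% confluence. Growth read by MTS or Calcein AM after 3 days. Three independent experiments, each in triplicate; significance by Student's t test.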

[10] = test system: NCI-H460; test: Cytotoxicity against human NCI-H460 cells harbouring p53 wild type; format: functional, cell-based; in short: as §1
[11] = test system: TOV112D; test: Growth inhibition of human TOV112D cells harbouring p53 R175H mutant incubated for 3 days by MTS assay; format: functional, cell-based; conditions: 72 h
[12] = test system: TOV112D; test: Anticancer activity against human TOV112D cells harbouring p53 R175H mutant xenografted NCr nu/nu mouse assessed as tumor growth inhibition at 5.73 mg/kg, ip relative to control; format: functional; conditions: read-out: TGI
In short: (§2)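 Tumors (five per group) were grown to 50 mm³, then the compound was given ip daily. Dimensions were measured every other day, with volume = L × W² × π/6. Significance was tested by Student's t test.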

[13] = Ratio of EC50 for test compound to EC50 for ZMC1 for growth inhibition of human TOV-112D cells harbouring p53 R175H mutant incubated for 3 days by MTS assay; format: functional, TOV112D; conditions: time 3 day
[14] = Growth inhibition of human TOV112D cells harbouring p53 R175H mutant incubated for 3 days combination with 5 Gy radiation by MTS assay; format: functional, cell-based; conditions: TOV-112D, 72 h
In short: (§3)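 5000 cells per well seeded to reach 50% confluence the next day, then given serial dilutions of compound; line 1 cells also received 5 Gy γ-irradiation, line 2 cells also received etoposide (level not stated). Growth read by MTS or Calcein AM after 3 days (72 h). EC50 taken from dilution curve; three independent experiments, each in triplicate, Student's t test.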

[15] = Binding affinity to Cu(II)+ using CuSO4
[16] = Growth inhibition of human TOV112D cells harbouring p53 R175H mutant incubated for 3 days combination with etoposide by MTS assay; format: functional, cell-based; conditions: TOV-112D, 72 h; in short: as §3
[17] = Stability in simulated gastric fluid assessed as parent compound remaining measured at 37 degC; format: ADME; conditions: simulated gi fluid
In short: (§4)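 Incubation in simulated gastric fluid (pH 1–2) at room temperature (~23 °C) or 37 °C. Parent compound remaining quantified by HPLC at 220 and 254 nm, with peak identity confirmed by LC–MS.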

[18] = Stability in simulated gastric fluid assessed as parent compound remaining measured after 6 hrs at room temperature; format: ADME; conditions: read-out: Stabilty; in short: as §4
[19] = Apparent permeability in human Caco-2 cells at 5 uM measured up to 90 mins by LC-MS/MS analysis; format: ADME, cell-based
[20] = Toxicity in mouse assessed as maximum tolerated dose; conditions: in vivo
In short: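 Acute single-dose test in NCr nu/nu nude mice aged 8–12 weeks, 5 mice per dose. One intraperitoneal injection was given, then health, behaviour and body weight were monitored.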

[21] = Stability in simulated gastric fluid assessed as parent compound remaining measured after 7 hrs at room temperature; format: ADME; conditions: read-out: Stabilty; in short: as §4
[22] = Binding affinity to Zn(II)+ incubated for 60 mins using RhodZin-3 by fuorescence assay
[23] = Toxicity in NCr nu/nu mouse assessed as change in body weight loss up to 30 mg/kg, ip; format: organism-based; conditions: in vivo
In short: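 NCr nu/nu mice, 8–12 weeks old, 5 per dose, given a single intraperitoneal injection for acute maximum tolerated dose testing. Health, behavior and body weight monitored afterward.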

[24] = test system: MDA-MB-468; test: Anticancer activity against human MDA-MB-468 cells harbouring p53 R273H mutant xenografted NCr nu/nu mouse assessed as tumor growth inhibition at 5.73 mg/kg, ip relative to control; format: functional, organism-based
In short: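 MDA-MB-468 xenografts (6 × 10⁶ cells/site) in NCr nu/nu nude mice, five tumors per group, grown to 50 mm³, then dosed ip daily. Tumor length and width measured every other day; volume = L × W² × π/6. Growth versus control compared by Student's t test.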

[25] = test system: TOV112D; test: Anticancer activity against human TOV112D cells harbouring p53 R175H mutant xenografted NCr nu/nu mouse assessed as tumor growth inhibition at 5 mg/kg, ip relative to control; format: functional; conditions: read-out: TGI; in short: as §2

5-hydroxytryptamine receptor 2A, sequence (P28223 whole entry): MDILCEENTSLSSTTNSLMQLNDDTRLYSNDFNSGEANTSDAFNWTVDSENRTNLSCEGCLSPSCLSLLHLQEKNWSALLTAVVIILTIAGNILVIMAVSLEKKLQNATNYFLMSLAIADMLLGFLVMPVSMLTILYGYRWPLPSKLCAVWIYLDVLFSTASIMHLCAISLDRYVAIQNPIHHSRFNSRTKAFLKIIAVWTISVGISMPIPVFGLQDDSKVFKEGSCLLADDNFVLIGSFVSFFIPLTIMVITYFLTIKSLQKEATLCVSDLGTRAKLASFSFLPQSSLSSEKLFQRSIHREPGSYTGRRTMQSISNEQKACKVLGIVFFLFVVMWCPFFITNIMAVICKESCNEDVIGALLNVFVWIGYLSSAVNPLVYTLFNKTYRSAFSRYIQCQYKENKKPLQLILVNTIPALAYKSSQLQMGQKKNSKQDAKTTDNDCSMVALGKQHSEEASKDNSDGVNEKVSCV
hERG (KCNH2), sequence (Q12809 whole entry): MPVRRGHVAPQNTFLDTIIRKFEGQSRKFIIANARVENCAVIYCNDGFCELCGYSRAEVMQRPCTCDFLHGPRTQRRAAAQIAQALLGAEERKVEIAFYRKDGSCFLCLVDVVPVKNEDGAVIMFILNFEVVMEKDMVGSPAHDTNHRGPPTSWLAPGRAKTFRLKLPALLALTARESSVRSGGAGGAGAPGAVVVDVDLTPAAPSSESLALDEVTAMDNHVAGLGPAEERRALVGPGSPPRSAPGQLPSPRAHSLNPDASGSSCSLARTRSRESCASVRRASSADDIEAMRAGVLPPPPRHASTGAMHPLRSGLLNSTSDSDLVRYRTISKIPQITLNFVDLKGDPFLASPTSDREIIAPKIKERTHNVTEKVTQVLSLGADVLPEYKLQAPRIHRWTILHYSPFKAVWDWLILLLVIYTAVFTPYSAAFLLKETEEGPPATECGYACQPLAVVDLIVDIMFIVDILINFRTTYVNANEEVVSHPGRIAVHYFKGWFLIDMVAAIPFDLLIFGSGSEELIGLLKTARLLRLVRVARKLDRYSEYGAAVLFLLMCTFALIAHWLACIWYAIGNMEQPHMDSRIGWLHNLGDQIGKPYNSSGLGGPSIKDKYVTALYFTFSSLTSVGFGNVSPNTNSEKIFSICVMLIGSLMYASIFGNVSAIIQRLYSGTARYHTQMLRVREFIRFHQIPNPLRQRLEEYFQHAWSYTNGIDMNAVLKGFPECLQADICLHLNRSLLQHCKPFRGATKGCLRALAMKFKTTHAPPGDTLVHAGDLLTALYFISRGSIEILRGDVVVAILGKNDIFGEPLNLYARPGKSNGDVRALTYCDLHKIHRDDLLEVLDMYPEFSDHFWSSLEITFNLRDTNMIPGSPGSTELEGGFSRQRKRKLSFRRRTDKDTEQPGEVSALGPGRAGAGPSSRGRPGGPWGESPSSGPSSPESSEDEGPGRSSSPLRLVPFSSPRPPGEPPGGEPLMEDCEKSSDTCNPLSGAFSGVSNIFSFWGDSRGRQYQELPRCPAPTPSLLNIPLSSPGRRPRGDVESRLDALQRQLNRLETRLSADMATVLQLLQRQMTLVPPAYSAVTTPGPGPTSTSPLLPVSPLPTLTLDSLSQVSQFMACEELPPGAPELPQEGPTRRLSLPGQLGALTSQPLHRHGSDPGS
Mu-type opioid receptor, sequence (P35372 whole entry): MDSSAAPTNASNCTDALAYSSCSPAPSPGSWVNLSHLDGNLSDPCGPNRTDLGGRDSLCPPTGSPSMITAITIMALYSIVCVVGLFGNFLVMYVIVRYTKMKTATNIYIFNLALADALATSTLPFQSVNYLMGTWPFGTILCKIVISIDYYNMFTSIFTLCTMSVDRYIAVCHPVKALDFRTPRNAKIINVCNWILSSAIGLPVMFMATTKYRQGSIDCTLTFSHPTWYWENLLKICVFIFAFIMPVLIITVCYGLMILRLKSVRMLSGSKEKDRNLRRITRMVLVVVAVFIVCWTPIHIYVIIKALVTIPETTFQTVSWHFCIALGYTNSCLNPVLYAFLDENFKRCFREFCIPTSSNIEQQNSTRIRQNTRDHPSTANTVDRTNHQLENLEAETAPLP
Sodium-dependent noradrenaline transporter, sequence (P23975 whole entry): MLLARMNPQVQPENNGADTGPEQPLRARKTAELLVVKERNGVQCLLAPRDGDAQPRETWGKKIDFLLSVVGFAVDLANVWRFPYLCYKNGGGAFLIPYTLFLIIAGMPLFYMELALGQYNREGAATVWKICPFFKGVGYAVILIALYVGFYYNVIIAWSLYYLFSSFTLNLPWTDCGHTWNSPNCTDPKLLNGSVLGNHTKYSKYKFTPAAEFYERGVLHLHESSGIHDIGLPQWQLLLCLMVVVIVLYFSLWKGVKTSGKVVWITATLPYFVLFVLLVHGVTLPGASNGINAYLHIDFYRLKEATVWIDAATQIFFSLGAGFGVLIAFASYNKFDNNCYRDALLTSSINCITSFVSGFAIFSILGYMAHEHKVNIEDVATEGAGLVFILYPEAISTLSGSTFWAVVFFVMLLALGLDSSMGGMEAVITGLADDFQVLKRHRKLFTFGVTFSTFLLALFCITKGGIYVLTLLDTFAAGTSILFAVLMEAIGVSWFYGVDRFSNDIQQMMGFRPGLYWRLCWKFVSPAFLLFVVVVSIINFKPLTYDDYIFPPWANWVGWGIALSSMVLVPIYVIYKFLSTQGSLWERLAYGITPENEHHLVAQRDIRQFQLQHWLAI

Structure (SMILES)	inhibition at 1 h, 10 µM [1] [%]	inhibition at 10 µM [3] [%]	Activity [4]	inhibition at 2 h, 10 µM [5] [%]	inhibition at 1 h, 10 µM [6] [%]	Kd [7] [nM]	Ratio [8]	EC50 [11] [nM]	further results
C/C(=N\Nc1nc2ccccc2s1)c1cc(OCCN(C)C)ccn1	76	95	Active	82	36	55	2.5	–	inhibition at 2 h, 10 µM [2]: 48%
C/C(=N\NC(=S)N1CCC1)c1ncccc1C	–	–	inactive	–	–	–	–	–	–
C/C(=N\Nc1nc2ccccc2s1)c1cc(OCCO)ccn1	–	–	inactive	–	–	22	2.8	–	–
C/C(=N\Nc1nc2ccccc2o1)c1ccccn1	–	21	Active	21	12	–	–	6	inhibition at 2 h, 10 µM [2]: 2%; Activity [9]: inactive; Activity [10]: inactive
C/C(=N\Nc1nc2ccccc2o1)c1cc(OCCN(C)C)ccn1	32	51	Active	-25	21	47	1.4	53	inhibition in vivo at 5.73 mg/kg [12]: 56%; Ratio EC50 [13]: 5.6; inhibition at 2 h, 10 µM [2]: 0%
C/C(=N\Nc1nc2ccccc2n1CCN1CCCC1)c1ccccn1	96	88	Active	101	101	22	–	–	inhibition in vivo at 5.73 mg/kg [12]: 47%
C/C(=N\NC(=S)N1CCC1)c1cc(N(C)C)ccn1	–	–	inactive	–	–	–	–	8	–
C/C(=N\Nc1nccn1C)c1ccccn1	11	7	Active	4	23	408	0.9	445	inhibition in vivo at 5.73 mg/kg [12]: 57%; Ratio EC50 [13]: 47.1; inhibition at 2 h, 10 µM [2]: -2%
C/C(=N\Nc1nc2ccccc2n1CCN(C)C)c1ccccn1	–	–	Active	–	–	61	1.6	42	Ratio EC50 [13]: 5.2
C/C(=N\Nc1nc2ccccc2n1CCN1CCC(F)(F)C1)c1ccccn1	92	101	Active	-1	–	26	–	151	EC50 [14]: 180 nM; Kd [15]: 0.001 pM; EC50 [16]: 120 nM; Stabilty [17]: > 82%; remaining at 6 h [18]: > 92%
C/C(=N\Nc1nc2ccccc2n1C)c1ncccn1	11	77	inactive	-2	12	54	1.6	–	inhibition at 2 h, 10 µM [2]: 41%
C/C(=N\NC(=S)N1CCC1)c1ccccn1	–	–	Active	–	–	–	–	–	inhibition in vivo at 5.73 mg/kg [12]: 63%; Papp at […], 5 µM [19]: 4.4 ×10⁻⁶ cm/s; MTD [20]: 5 mg/kg; remaining at 7 h [21]: 22%
O=C(O)CN(CC(=O)O)CC(=O)O [NITRILOTRIACETIC ACID]	–	–	–	–	–	–	–	–	Kd ([22]; read-out: Kd): 17 nM
C/C(=N\Nc1nc2ccccc2s1)c1ncccn1	3	-2	inactive	84	2	79	1.2	–	inhibition at 2 h, 10 µM [2]: 4%
C/C(=N\NC(=S)N1CCC1)c1ccccc1	–	–	inactive	–	–	–	0.9	–	Kd [22]: Not Active
C/C(=N\Nc1nc2ccccc2s1)c1ccccn1	96	19	Active	101	101	–	–	55	Activity [23]: Non-Toxic; TGI [24]: inactive; inhibition in vivo at 5 mg/kg [25]: 72%; inhibition at 2 h, 10 µM [2]: 13%; Activity [9]: inactive; Activity [10]: inactive
C/C(=N\NC(=S)N1CCC1)c1cnccn1	–	–	Active	–	–	–	2	–	Ratio EC50 [13]: 4.5; Kd ([22]; read-out: Kd): 99.4 nM
C/C(=N\NC(=S)N(C)C)c1ccccn1	–	–	Active	–	–	–	1.3	1	Papp at […], 5 µM [19]: 7.3 ×10⁻⁶ cm/s; Ratio EC50 [13]: 0.2; Kd ([22]; read-out: Kd): 25.6 nM
C/C(=N\Nc1nc2ccccc2s1)c1cc(N(C)C)ccn1	–	–	Active	–	–	–	–	48	–
C/C(=N\Nc1ccc2ccccc2n1)c1ccccn1	–	–	Active	–	–	–	–	141	–
C/C(=N\Nc1nc2ccccc2n1CCN1CCOCC1)c1ccccn1	100	76	Active	-7	50	71	–	51	inhibition in vivo at 5.73 mg/kg [12]: 59%
C/C(=N\Nc1nc2ccccc2s1)c1cc(OCCN2CCN(C)CC2)ccn1	–	–	inactive	–	–	20	0.9	–	–
CS/C(=N\N=C(/C)c1ccccn1)N1CCC1	–	–	inactive	–	–	–	–	–	Kd [22]: Not Active
C/C(=N\NC(=O)N1CCC1)c1ccccn1	–	–	inactive	–	–	–	–	> 10000	–
CC(C)(C)/C(=N\NC(=S)N1CCC1)c1ccccn1	–	–	inactive	–	–	–	0.7	–	Kd [22]: Not Active
COC/C(=N\Nc1nc2ccccc2s1)c1ccccn1	–	–	Active	–	–	197	0.9	–	–
COCCOc1ccc2nc(N/N=C(\C)c3ccccn3)sc2c1	–	–	Active	–	–	81	2.4	–	Kd ([22]; read-out: Kd): 386 nM
C/C(=N\Nc1nc2ccccc2n1C)c1ccccn1	46	86	Active	61	7	–	–	4	inhibition at 2 h, 10 µM [2]: 48%
C/C(=N\NC(=S)N1CCC1)c1cccc(C)n1	–	–	Active	–	–	–	–	132	Kd ([22]; read-out: Kd): 48.3 nM
C/C(=N\NC(=S)NC1CCN(c2ccccn2)CC1)c1ccccn1	–	–	inactive	–	–	–	–	–	Kd [22]: Not Active
